Reference: article PMC2903386 (The Journal of Biological Chemistry, 2010)
Non-standard residues stand in square brackets, D forms with d. Residues, ends and D or L forms follow the SMILES beside them. *: point of attachment. X1 = CC[N+]1=C(C=CC=CC=C2N(CCCCCC(=O)NCCN3C(=O)CC(*)C3=O)c3ccc(S(=O)(=O)O)cc3C2(C)C)C(C)(C)c2cc(S(=O)(=O)[O-])ccc21; Ahx = NCCCCCC(=O)O

Key:
[1] = Tumor standardized uptake value; format: in vivo; settings: mouse, iv
[2] = Effect of inhibitors on cleavage of RLQLKL ACPP by PyMT tumor cystic fluid; format: biochemical, mouse; settings: for inhibition of cystic fluid cleavage of RLQLKL ACPP (in words): 5 μM Cy5-labeled RLQLKL ACPP, 2% cystic fluid, 2 h, 5 mM Ca-DTPA, 50 μM TPEN, 18 μM SB3CT, 50 nM GM6001, 0.26 μM prinomastat, 150 nM aprotinin, 100 μM leupeptin, 60 μM α1-antitrypsin, gel
Procedure, shortened: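 Cystic fluid was aspirated by syringe from surgically exposed fluid-filled mammary tumor nodules of PyMT mice. The 5 μm Cy5 peptide was incubated at 37 °C for 2 h in PBS with 1 μm ZnCl2. Inhibitors were used at manufacturer-recommended concentrations, including 10 μm E-64, 1 μm pepstatin A, protease inhibitor mixture III (1:1000) and mixture III plus DTPA. Cleavage was read by Tricine gel electrophoresis and Cy5 fluorescence imaging.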

Row | Compound | inhibition of cystic fluid cleavage of RLQLKL ACPP (in words) [2] | other results
1 | CC[N+]1=C(C=CC=CC=C2N(CCCCCC(=O)NCCN3C(=O)CC(SC[C@@H](NC(=O)[C@@H](CCCNC(=N)N)NC(=O)[C@@H](CCCNC(=N)N)NC(=O)[C@@H](CCCNC(=N)N)NC(=O)[C@@H](CCCNC(=N)N)NC(=O)[C@@H](CCCNC(=N)N)NC(=O)[C@@H](CCCNC(=N)N)NC(=O)[C@@H](CCCNC(=N)N)NC(=O)[C@@H](CCCNC(=N)N)NC(=O)[C@@H](CCCNC(=N)N)NC(=O)CNC(=O)[C@@H](C)NC(=O)[C@@H](CC(C)C)NC(=O)CNC(=O)[C@@H](CC(C)C)NC(=O)[C@H]4CCCN4C(=O)CCCCCNC(=O)[C@@H](CCC(=O)O)NC(=O)[C@@H](CCC(=O)O)NC(=O)[C@@H](CCC(=O)O)NC(=O)[C@@H](CCC(=O)O)NC(=O)[C@@H](CCC(=O)O)NC(=O)[C@@H](CCC(=O)O)NC(=O)[C@@H](CCC(=O)O)NC(=O)[C@@H](CCC(=O)O)NC(=O)[C@H](N)CCC(=O)O)C(N)=O)C3=O)c3ccc(S(=O)(=O)O)cc3C2(C)C)C(C)(C)c2cc(S(=O)(=O)[O-])ccc21 (stereo partly drawn) [PLGLAG ACPP D-amino acid control, reference compound] (H-[dE][dE][dE][dE][dE][dE][dE][dE][dE][Ahx][dP][dL]G[dL][dA]G[dR][dR][dR][dR][dR][dR][dR][dR][dR][dC](X1)-NH2) |  | SUV [1]: 0.14 ± 0.06 SUV
2 | O=S(=O)(CC1CS1)c1ccc(Oc2ccccc2)cc1 (stereo not shown) [SB3CT] | unaffected | 
3 | CC[N+]1=C(C=CC=CC=C2N(CCCCCC(=O)NCCN3C(=O)CC(SC[C@@H](NC(=O)[C@@H](CCCNC(=N)N)NC(=O)[C@@H](CCCNC(=N)N)NC(=O)[C@@H](CCCNC(=N)N)NC(=O)[C@@H](CCCNC(=N)N)NC(=O)[C@@H](CCCNC(=N)N)NC(=O)[C@@H](CCCNC(=N)N)NC(=O)[C@@H](CCCNC(=N)N)NC(=O)[C@@H](CCCNC(=N)N)NC(=O)[C@@H](CCCNC(=N)N)NC(=O)[C@@H](CC(C)C)NC(=O)[C@@H](CCCCN)NC(=O)[C@@H](CC(C)C)NC(=O)[C@@H](CCC(N)=O)NC(=O)[C@@H](CC(C)C)NC(=O)[C@@H](CCCNC(=N)N)NC(=O)CCCCCNC(=O)[C@@H](CCC(=O)O)NC(=O)[C@@H](CCC(=O)O)NC(=O)[C@@H](CCC(=O)O)NC(=O)[C@@H](CCC(=O)O)NC(=O)[C@@H](CCC(=O)O)NC(=O)[C@@H](CCC(=O)O)NC(=O)[C@@H](CCC(=O)O)NC(=O)[C@@H](CCC(=O)O)NC(=O)[C@H](N)CCC(=O)O)C(N)=O)C3=O)c3ccc(S(=O)(=O)O)cc3C2(C)C)C(C)(C)c2cc(S(=O)(=O)[O-])ccc21 (stereo partly shown) [rlqlkl ACPP] |  | SUV at 6 h ([1]; PyMT, 10 nmol): 0.13 ± 0.03 SUV
4 | c1ccc(CN(CCN(Cc2ccccn2)Cc2ccccn2)Cc2ccccn2)nc1 [TPEN, N,N,N′,N-tetrakis (2-pyridylmethyl) ethylenediamine] | unaffected | 
5 | CC(=O)N[C@@H](CC(C)C)C(=O)N[C@@H](CC(C)C)C(=O)N[C@H](C=O)CCCNC(=N)N [leupeptin] | partially inhibited | 
6 | CNC(=O)[C@H](Cc1c[nH]c2ccccc12)NC(=O)[C@@H](CC(=O)NO)CC(C)C [GM6001] | unaffected | inhibition of cystic fluid cleavage of RLQLKL ACPP at 1 μM (in words) ([2]; GM6001 at 1 μM, data not shown): no inhibition
7 | CC1(C)SCCN(S(=O)(=O)c2ccc(Oc3ccncc3)cc2)[C@H]1C(=O)NO [prinomastat] | unaffected | 
8 | O=C(O)CN(CCN(CC(=O)O)CC(=O)O)CCN(CC(=O)O)CC(=O)O [DTPA, diethylene triamine pentacetic acid] | unaffected | 
9 | aprotinin | partially inhibited | 
